The source made the active and inactive calls.
What was measured:
[1] = target: T1, Alpha-2A adrenergic receptor (Homo sapiens) (UniProt P08913); experiment: Antagonist activity at alpha2A adrenergic receptor expressed in HEK293 cells assessed as blockade of clonidine-mediated decrease in secreted alkaline phosphatase activity at 1 uM after 6 hrs relative to control; format: functional, cell-based
T1 sequence (whole entry): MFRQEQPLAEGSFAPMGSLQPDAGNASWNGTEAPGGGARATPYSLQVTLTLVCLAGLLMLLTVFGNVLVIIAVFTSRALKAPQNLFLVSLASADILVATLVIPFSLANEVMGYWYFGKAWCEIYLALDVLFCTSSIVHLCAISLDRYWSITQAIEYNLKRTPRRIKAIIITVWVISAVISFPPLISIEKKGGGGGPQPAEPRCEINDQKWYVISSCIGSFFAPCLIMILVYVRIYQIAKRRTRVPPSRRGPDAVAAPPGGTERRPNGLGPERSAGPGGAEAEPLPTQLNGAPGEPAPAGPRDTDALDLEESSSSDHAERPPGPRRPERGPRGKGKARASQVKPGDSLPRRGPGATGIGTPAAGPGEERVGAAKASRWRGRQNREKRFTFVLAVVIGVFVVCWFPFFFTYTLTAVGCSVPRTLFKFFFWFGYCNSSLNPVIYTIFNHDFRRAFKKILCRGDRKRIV
In short: (§1)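 HEK-293 cells transiently co-transfected with pCRE-SeAP and a Flag-tagged receptor, 30,000 cells/well on poly-L-lysine. They were serum-starved 16–18 h, then exposed 6 h in serum-free medium to 10 μM forskolin (omitted for β2) plus the receptor agonist (100 nM), with or without peptide (1 μM). Heat-treated supernatant SeAP was read by CSPD chemiluminescence. Mean ± SEM, n = 6.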

[2] = target: Mu-type opioid receptor (Homo sapiens) (UniProt P35372); experiment: Antagonist activity at mu opioid receptor expressed in HEK293 cells assessed as blockade of DAMGO-mediated decrease in secreted alkaline phosphatase activity at 1 uM after 6 hrs relative to control; format: functional, cell-based; in short: as §1
Mu-type opioid receptor (Homo sapiens), sequence (P35372 whole entry): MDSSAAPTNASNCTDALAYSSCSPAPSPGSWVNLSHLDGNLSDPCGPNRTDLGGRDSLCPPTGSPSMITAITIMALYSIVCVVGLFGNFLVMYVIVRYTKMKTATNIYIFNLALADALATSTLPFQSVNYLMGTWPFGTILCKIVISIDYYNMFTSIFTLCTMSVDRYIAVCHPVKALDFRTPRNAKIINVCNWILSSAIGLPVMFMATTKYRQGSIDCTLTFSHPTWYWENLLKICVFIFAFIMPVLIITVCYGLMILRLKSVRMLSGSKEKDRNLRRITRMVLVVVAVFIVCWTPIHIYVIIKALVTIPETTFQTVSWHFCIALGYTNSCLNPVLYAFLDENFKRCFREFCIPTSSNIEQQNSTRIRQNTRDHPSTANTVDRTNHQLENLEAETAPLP

[3] = target: Cannabinoid receptor 1 (Homo sapiens) (UniProt P21554); experiment: Antagonist activity at CB1 receptor expressed in HEK293 cells assessed as blockade of secreted alkaline phosphatase activity at 1 uM after 6 hrs relative to control; format: functional, cell-based
Cannabinoid receptor 1 (Homo sapiens), sequence (P21554 whole entry): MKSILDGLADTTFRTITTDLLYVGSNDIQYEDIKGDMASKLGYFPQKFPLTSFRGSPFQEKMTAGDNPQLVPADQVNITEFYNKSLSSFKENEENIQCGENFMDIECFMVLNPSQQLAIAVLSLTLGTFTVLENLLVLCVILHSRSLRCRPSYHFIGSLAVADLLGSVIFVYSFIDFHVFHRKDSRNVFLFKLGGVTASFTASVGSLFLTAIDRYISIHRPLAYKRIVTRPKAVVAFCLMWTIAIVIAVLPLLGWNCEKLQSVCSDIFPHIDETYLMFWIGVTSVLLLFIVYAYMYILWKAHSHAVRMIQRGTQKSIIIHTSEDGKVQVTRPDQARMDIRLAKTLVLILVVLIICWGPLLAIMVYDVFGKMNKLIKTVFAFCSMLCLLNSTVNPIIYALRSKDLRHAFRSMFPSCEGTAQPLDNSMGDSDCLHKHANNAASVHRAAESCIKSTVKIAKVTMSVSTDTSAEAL
In short: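 HEK-293 cells transfected with 5 μg pCRE-SeAP plus 1 μg Flag-tagged CB₁ or CB₂ receptor, 30,000 cells/well, serum-starved 16–18 h. Stimulated 6 h in serum-free medium with 10 μM forskolin and 100 nM agonist, without or with 1 μM test peptide. Supernatant diluted in pH 7.2 buffer, heated 65°C 20 min, then CSPD chemiluminescence read. Mean ± SEM, n = 6.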

[4] = target: T2, Cannabinoid receptor 2 (Rattus norvegicus) (UniProt Q9QZN9); experiment: Antagonist activity at Long-Evans rat spleen CB2 receptor assessed as blockade of Hu210-induced increase in GTPgammaS binding; format: functional, tissue-based
T2 sequence (whole entry): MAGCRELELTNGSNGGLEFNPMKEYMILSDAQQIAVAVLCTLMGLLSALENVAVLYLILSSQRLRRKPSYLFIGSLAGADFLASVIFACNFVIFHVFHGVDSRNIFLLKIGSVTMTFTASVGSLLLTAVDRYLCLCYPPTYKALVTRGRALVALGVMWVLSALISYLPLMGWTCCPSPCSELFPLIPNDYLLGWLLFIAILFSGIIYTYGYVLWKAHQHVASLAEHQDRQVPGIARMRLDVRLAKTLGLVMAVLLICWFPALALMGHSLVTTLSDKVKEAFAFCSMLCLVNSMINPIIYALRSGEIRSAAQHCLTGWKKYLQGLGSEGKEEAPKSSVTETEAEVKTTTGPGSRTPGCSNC
In short: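 Membranes (10 μg) came from striatum (CB1) or spleen (CB2). They were tested in GTPγS-binding or adenylyl cyclase assays with Hu-210 and test ligand (0–1 μM), or with Hu-210 curves with or without 10 μM peptide; a 1 μM single-point combination was also used. Mean ± SE of triplicates.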

[5] = target: Cannabinoid receptor 1 (Homo sapiens) (UniProt P21554); experiment: Antagonist activity at CB1 receptor expressed in HEK293 cells assessed as blockade of Hu210-mediated decrease in secreted alkaline phosphatase activity at 1 uM after 6 hrs relative to control; format: functional, cell-based; in short: as §1
[6] = target: Delta-type opioid receptor (Homo sapiens) (UniProt P41143); experiment: Antagonist activity at delta opioid receptor expressed in HEK293 cells assessed as blockade of deltorphin 2-mediated decrease in secreted alkaline phosphatase activity at 1 uM after 6 hrs relative to control; format: functional, cell-based; in short: as §1
Delta-type opioid receptor (Homo sapiens), sequence (P41143 whole entry): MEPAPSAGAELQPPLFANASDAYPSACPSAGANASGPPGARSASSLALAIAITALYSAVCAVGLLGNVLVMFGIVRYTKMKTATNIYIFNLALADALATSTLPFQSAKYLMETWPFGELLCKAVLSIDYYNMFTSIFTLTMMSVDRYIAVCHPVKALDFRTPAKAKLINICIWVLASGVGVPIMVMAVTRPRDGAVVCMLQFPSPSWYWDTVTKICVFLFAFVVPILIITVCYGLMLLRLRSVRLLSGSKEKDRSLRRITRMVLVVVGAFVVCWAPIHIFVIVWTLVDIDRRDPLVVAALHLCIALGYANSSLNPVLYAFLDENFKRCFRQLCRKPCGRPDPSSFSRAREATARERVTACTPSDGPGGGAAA

Rattus norvegicus [7] = experiment: Antihyperalgesic effects in Wistar rat assessed as reduction of carrageenan-induced paw pressure at 10 ug/kg, intraplantar after 3 hrs; format: functional, organism-based
In short: (§2)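 Male Wistar rats (200 g) received carrageenan 200 μg/paw intraplantar in saline into the right hind paw. Peptide was given at the same time: intraplantar 10 μg/paw, intrathecal 0.5 or 5 μg/kg, or oral 50 or 100 μg/kg; saline-treated rats served as controls. Paw-pressure withdrawal threshold (force ramp 16 g/s) was read at 0 and 3 h. n = 6–8.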

[8] = target: Delta-type opioid receptor (Homo sapiens) (UniProt P41143); experiment: Antagonist activity at delta opioid receptor expressed in HEK293 cells assessed as blockade of secreted alkaline phosphatase activity at 1 uM after 6 hrs relative to control; format: functional, cell-based; in short: as §1
[9] = target: Cannabinoid receptor 1 (Homo sapiens) (UniProt P21554); experiment: Antagonist activity at flag tagged recombinant CB1 receptor expressed in HEK293 cells assessed as blockade of Hu210-induced increase in phospho ERK1/2 level; format: functional, cell-based
In short: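 HEK-293 cells expressing Flag-tagged CB1 (2 × 10⁶ cells/well) were stimulated for 5 min with 100 nM Hu-210, with or without 10 μM antagonist. Phospho-ERK1/2 was quantified relative to untreated cells (100%). Mean ± SE of triplicate experiments.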

Rattus norvegicus [10] = experiment: Antihyperalgesic effects in Wistar rat assessed as reduction of carrageenan-induced paw pressure at 50 ug/kg, po after 3 hrs; format: functional, organism-based; in short: as §2
[11] = target: T3, Type-2 angiotensin II receptor (Homo sapiens) (UniProt P50052); experiment: Antagonist activity at AT2 angiotensin receptor expressed in SKNSH cells assessed as blockade of angiotensin 2-induced increase in antibody recognition at 100 nM by ELISA; format: functional, cell-based; set-up: scale not given: the % may be the effect or the level left
T3 sequence (whole entry): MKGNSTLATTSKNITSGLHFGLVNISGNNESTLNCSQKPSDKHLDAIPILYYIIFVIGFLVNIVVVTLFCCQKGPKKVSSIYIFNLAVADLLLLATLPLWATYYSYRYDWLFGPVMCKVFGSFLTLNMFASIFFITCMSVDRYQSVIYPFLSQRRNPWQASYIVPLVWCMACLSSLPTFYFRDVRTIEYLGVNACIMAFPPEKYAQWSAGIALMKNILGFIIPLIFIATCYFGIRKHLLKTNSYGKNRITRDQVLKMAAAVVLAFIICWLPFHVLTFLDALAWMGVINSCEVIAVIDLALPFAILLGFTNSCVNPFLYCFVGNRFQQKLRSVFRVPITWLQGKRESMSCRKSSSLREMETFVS

[12] = target: T1, Alpha-2A adrenergic receptor (Homo sapiens); experiment: Antagonist activity at alpha2A adrenergic receptor expressed in HEK293 cells assessed as blockade of secreted alkaline phosphatase activity at 1 uM after 6 hrs relative to control; format: functional, cell-based; in short: as §1
[13] = target: Delta-type opioid receptor (Homo sapiens) (UniProt P41143); experiment: Antagonist activity at delta opioid receptor expressed in SKNSH cells assessed as blockade of deltorphin 2-induced increase in antibody recognition at 100 nM by ELISA relative to control; format: functional, cell-based; set-up: scale not given: the % may be the effect or the level left
Rattus norvegicus [14] = experiment: Antihyperalgesic effects in Wistar rat assessed as reduction of carrageenan-induced paw pressure at 100 ug/kg, po after 3 hrs; format: functional, organism-based; in short: as §2

Activity [1]: 0.53
Activity [2]: 0.61
Activity [3]: 1.15
Activity [4]: inactive
Activity [5]: 1.07
Activity [6]: 0.59
Activity [8]: 0.9
Activity [9]: Active
Activity [11]: 137%
Activity [12]: 0.92
Activity [13]: 131%
SMILES: CC(C)C[C@H](NC(=O)[C@H](Cc1ccccc1)NC(=O)[C@H](CCCCN)NC(=O)[C@H](Cc1ccccc1)NC(=O)[C@H](CC(N)=O)NC(=O)[C@@H](NC(=O)[C@@H]1CCCN1)C(C)C)C(=O)N[C@@H](CO)C(=O)N[C@@H](Cc1cnc[nH]1)C(=O)O [HEMOPRESSIN]
Activity (Rattus norvegicus [7]): Active
Activity (Rattus norvegicus [10]): Active
Activity (Rattus norvegicus [14]): Active
